Active and inactive are the calls of the source. The calls are words filed in the database; no cut-off is given here.
What was measured:
[1] = system: NCI-H1299; assay: Antitumour activity against human H1299 cells xenografted in Balb/c mouse assessed as inhibition of tumour growth at 40 mg/kg, po administered for 21 days by digital caliper method relative to control; type: functional; conditions: 504 h, read-out: TGI
Method in brief: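 Female nude mice, 6-8 weeks old, injected subcutaneously with 1×10^6 H1299 cells (100 µL of a 1×10^7/mL suspension in serum-free medium). At 100-120 mm3, randomized into groups of 5. Dosed orally each day for 21 days with drug dissolved in DMSO, or with vehicle. Caliper measurements and body weight taken every other day. Volume = short²×long×0.5. Growth inhibition based on change in volume relative to vehicle. Tumours weighed at the end.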

[2] = target: Protein kinase C theta type (Homo sapiens) (UniProt Q04759); assay: Inhibition of recombinant full-length human PKCtheta at 1 uM using histone H1as substrate measured after 40 mins in presence of [gamma33P]ATP by scintillation counting method relative to control
[3] = target: Bone morphogenetic protein receptor type-2 (Homo sapiens) (UniProt Q13873); assay: Inhibition of recombinant human BMPR2 (172 to 734 residues) at 1 uM using myelin basic protein as substrate measured after 120 mins in presence of [gamma33P]ATP by scintillation counting method relative to control
[4] = target: Myosin light chain kinase 2, skeletal/cardiac muscle (Homo sapiens) (UniProt Q9H1R3); assay: Inhibition of recombinant full length human MYLK2 at 1 uM using KKLNRTLSFAEPG as substrate measured after 40 mins in presence of [gamma33P]ATP by scintillation counting method relative to control
Method in brief: (§1)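 Single-point inhibition at 1 µM was measured in the Eurofins KinaseProfiler panel. Values are the mean of two independent experiments.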

[5] = system: NCI-H1299; assay: Downregulation of SOX2 in human H1299 cells at 0.25 to 1 uM by Western blot analysis; type: functional, cell-based
[6] = target: Ephrin type-A receptor 8 (Homo sapiens) (UniProt P29322); assay: Inhibition of recombinant human EphA8 (615 to 911 residues) at 1 uM using KTFCGTPEYLAPEVRREPRILSEEEQEMFRDFDYIADWC as substrate measured after 40 mins in presence of [gamma33P]ATP by scintillation counting method relative to control
[7] = organism: Mus musculus; assay: Inhibition of recombinant full-length mouse LYN N425D mutant at 1 uM using poly(Glu, Tyr) 4:1 as substrate measured after 40 mins in presence of [gamma33P]ATP by scintillation counting method relative to control
[8] = system: Tyrosine-protein kinase BTK (Homo sapiens), Q06187 [R28H]; assay: Inhibition of full-length recombinant human BTK R28H mutant at 1 uM using LSNLYHQGKFLQTFCGSPLYRRR as substrate measured after 40 mins in presence of [gamma33P]ATP by scintillation counting method relative to control; method in brief: as §1
[9] = target: Serine/threonine-protein kinase PLK3 (Homo sapiens) (UniProt Q9H4B4); assay: Inhibition of recombinant human Plk3 (19 to 301 residues) at 1 uM using casein as substrate measured after 40 mins in presence of [gamma33P]ATP by scintillation counting method relative to control; method in brief: as §1
[10] = target: G protein-coupled receptor kinase 6 (Homo sapiens) (UniProt P43250); assay: Inhibition of recombinant full-length human GRK6 at 1 uM using casein as substrate measured after 40 mins in presence of [gamma33P]ATP by scintillation counting method relative to control
[11] = target: Leucine-rich repeat serine/threonine-protein kinase 2 (Homo sapiens) (UniProt Q5S007); assay: Inhibition of recombinant human LRRK2 (970 to end residues) at 1 uM using RLGRDKYKTLRQIRQ as substrate measured after 40 mins in presence of [gamma33P]ATP by scintillation counting method relative to control
[12] = system: Homeodomain-interacting protein kinase 2 (Homo sapiens), Q9H2X6 [UNDEFINED MUTATION]; assay: Inhibition of recombinant human HIPK2 I471N mutant (165 to 564 residues) at 1 uM using myelin basic protein as substrate measured after 40 mins in presence of [gamma33P]ATP by scintillation counting method relative to control
[13] = target: Activin receptor type-1 (Homo sapiens) (UniProt Q04771); assay: Inhibition of recombinant human ALK2 (147 to end residues) at 1 uM using casein as substrate measured after 40 mins in presence of [gamma33P]ATP by scintillation counting method relative to control; method in brief: as §1
[14] = target: Tyrosine-protein kinase Lck (Homo sapiens) (UniProt P06239); assay: Inhibition of recombinant full-length human LCK activated at 1 uM using KVEKIGEGTYGVVYK as substrate measured after 40 mins in presence of [gamma33P]ATP by scintillation counting method relative to control
[15] = system: SiHa; assay: Antiproliferative activity against human SiHa cells assessed as inhibition of cell viability after 72 hrs by CCK-8 assay; type: functional, cell-based
Method in brief: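 Cells kept at 37 °C, 5% CO2 in DMEM or RPMI-1640 with 10% FBS and 1% penicillin/streptomycin, then seeded at 3000 cells/well (adherent) or 10,000 cells/well (suspension). Exposed to a range of concentrations for 72 h. CCK-8 added for 1-4 h before reading A450. […] Three independent experiments.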

[16] = target: Dual specificity mitogen-activated protein kinase kinase 3 (Homo sapiens) (UniProt P46734); assay: Inhibition of human MKK3 at 1 uM by radiometric method relative to control
Method in brief: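 Percent inhibition of kinase activity at a single compound concentration, measured by the outsourced Eurofins KinaseProfiler panel. Values are the mean of two independent experiments.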

[17] = Intrinsic clearance in CD-1 mouse liver microsomes at 2 uM in presence of NADPH measured up to 1 hr by HPLC analysis; type: ADME, Microsome
[18] = system: NCI-H1299; assay: Induction of apoptosis in human H1299 cells assessed as late apoptotic cells at 0.25 uM after 48 hrs by AnnexinV-FITC/PI staining-based flow cytometric analysis (reference value: 1.77%); type: functional
[19] = system: NCI-H1299; assay: Induction of apoptosis in human H1299 cells assessed as necrotic cells at 0.5 uM after 48 hrs by AnnexinV-FITC/PI staining-based flow cytometric analysis (reference value: 0.9%); type: functional
[20] = system: A549; assay: Downregulation of OCT4 in human A549 cells at 0.25 to 1 uM by Western blot analysis; type: functional, cell-based
[21] = target: Myotonin-protein kinase (Homo sapiens) (UniProt Q09013); assay: Inhibition of recombinant human DMPK (1 to 549 residues) at 1 uM using KKSRGDYMTMQIG as substrate measured after 40 mins in presence of [gamma33P]ATP by scintillation counting method relative to control
[22] = target: CDK6/cyclin D3 (Homo sapiens) (UniProt P30281+Q00534); assay: Inhibition of recombinant full-length human CDK6/cyclinD3 at 1 uM using Histone H1 as substrate measured after 40 mins in presence of [gamma33P]ATP by scintillation counting method relative to control; type: protein-complex assay
[23] = target: Serine/threonine-protein kinase SBK1 (Homo sapiens) (UniProt Q52WX2); assay: Inhibition of recombinant full-length human SBK1 at 1 uM using KKLRRTLSVA as substrate measured after 120 mins in presence of [gamma33P]ATP by scintillation counting method relative to control
Serine/threonine-protein kinase SBK1 (Homo sapiens), sequence (Q52WX2 whole entry): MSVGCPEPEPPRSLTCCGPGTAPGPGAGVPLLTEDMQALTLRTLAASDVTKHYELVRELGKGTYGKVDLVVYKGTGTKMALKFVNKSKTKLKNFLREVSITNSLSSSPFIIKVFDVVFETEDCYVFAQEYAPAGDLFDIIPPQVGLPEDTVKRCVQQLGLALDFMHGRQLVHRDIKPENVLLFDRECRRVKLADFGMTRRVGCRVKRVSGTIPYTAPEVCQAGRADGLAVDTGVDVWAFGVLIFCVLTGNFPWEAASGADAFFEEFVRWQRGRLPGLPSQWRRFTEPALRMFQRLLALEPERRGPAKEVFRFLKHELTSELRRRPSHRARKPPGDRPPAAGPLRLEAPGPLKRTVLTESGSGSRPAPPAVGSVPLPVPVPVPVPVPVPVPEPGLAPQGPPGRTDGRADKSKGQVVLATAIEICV

Protein kinase C theta type (Homo sapiens), sequence (Q04759 whole entry, looked up, the tested form may be a part): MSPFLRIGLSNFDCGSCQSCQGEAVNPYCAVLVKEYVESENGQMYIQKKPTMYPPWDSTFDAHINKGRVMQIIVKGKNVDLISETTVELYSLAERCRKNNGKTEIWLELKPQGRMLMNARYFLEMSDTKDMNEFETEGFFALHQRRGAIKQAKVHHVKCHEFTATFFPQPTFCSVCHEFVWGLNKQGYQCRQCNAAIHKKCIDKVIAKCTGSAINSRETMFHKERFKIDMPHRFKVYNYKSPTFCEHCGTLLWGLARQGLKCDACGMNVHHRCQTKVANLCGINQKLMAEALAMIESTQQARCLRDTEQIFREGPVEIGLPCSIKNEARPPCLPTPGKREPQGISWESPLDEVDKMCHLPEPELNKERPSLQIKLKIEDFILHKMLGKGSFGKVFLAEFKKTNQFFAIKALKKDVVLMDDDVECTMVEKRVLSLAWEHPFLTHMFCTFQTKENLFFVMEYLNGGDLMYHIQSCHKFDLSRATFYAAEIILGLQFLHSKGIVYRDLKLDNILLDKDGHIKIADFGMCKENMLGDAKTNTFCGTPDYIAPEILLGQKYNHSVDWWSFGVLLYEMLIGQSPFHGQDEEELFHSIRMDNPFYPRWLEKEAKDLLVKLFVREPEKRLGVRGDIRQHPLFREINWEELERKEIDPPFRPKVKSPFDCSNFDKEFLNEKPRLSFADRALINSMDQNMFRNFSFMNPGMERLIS
Tyrosine-protein kinase Lck (Homo sapiens), sequence (P06239 2-509 limits assumed): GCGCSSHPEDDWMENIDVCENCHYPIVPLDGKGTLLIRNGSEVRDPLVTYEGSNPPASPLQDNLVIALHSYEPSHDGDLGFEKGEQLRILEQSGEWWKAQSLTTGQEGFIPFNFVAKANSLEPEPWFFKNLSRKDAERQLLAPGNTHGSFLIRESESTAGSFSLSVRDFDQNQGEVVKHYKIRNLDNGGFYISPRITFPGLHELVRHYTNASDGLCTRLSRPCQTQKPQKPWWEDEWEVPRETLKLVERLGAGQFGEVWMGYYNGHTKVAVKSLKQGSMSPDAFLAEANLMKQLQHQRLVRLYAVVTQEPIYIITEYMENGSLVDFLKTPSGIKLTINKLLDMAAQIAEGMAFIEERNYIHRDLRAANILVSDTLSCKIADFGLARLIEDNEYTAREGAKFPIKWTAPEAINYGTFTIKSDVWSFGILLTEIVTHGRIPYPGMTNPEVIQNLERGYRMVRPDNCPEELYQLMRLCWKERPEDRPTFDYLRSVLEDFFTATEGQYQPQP
G protein-coupled receptor kinase 6 (Homo sapiens), sequence (P43250 whole entry, looked up): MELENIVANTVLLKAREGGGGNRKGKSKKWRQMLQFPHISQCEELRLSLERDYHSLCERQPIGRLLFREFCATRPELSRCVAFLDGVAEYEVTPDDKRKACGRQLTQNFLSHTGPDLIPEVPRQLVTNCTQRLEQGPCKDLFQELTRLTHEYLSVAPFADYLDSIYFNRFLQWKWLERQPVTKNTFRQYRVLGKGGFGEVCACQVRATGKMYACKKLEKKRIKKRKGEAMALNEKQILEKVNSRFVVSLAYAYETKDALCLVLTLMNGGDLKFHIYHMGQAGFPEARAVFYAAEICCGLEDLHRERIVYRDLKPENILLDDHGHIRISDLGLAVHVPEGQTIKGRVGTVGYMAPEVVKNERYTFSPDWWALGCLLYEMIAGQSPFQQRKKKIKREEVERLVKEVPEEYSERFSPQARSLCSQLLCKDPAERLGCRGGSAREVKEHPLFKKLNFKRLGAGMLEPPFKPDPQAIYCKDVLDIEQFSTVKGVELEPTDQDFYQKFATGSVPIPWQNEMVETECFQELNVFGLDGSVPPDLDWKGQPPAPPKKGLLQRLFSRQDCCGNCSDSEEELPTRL
Tyrosine-protein kinase BTK (Homo sapiens), Q06187 [R28H], sequence (Q06187 whole entry R28H, the tested form may be a part): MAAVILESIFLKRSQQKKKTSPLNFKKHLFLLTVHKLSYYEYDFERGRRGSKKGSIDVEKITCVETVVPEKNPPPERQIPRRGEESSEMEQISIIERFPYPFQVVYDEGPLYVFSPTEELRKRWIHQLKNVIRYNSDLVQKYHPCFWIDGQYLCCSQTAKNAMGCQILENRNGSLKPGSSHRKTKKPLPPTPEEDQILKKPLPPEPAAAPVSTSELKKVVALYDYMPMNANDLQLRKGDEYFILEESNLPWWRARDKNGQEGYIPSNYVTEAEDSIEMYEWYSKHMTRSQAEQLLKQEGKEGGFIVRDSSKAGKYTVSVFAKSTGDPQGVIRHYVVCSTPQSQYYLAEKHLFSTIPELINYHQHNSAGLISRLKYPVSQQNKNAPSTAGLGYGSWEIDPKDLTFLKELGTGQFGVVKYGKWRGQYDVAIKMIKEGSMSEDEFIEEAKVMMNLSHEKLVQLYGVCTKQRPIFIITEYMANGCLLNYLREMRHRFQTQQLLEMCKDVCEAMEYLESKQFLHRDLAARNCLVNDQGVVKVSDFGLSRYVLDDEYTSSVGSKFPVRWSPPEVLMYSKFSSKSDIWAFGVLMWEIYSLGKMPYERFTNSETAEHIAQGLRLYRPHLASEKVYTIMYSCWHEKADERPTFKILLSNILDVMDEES
Ephrin type-A receptor 8 (Homo sapiens), sequence (P29322 whole entry, the tested form may be a part): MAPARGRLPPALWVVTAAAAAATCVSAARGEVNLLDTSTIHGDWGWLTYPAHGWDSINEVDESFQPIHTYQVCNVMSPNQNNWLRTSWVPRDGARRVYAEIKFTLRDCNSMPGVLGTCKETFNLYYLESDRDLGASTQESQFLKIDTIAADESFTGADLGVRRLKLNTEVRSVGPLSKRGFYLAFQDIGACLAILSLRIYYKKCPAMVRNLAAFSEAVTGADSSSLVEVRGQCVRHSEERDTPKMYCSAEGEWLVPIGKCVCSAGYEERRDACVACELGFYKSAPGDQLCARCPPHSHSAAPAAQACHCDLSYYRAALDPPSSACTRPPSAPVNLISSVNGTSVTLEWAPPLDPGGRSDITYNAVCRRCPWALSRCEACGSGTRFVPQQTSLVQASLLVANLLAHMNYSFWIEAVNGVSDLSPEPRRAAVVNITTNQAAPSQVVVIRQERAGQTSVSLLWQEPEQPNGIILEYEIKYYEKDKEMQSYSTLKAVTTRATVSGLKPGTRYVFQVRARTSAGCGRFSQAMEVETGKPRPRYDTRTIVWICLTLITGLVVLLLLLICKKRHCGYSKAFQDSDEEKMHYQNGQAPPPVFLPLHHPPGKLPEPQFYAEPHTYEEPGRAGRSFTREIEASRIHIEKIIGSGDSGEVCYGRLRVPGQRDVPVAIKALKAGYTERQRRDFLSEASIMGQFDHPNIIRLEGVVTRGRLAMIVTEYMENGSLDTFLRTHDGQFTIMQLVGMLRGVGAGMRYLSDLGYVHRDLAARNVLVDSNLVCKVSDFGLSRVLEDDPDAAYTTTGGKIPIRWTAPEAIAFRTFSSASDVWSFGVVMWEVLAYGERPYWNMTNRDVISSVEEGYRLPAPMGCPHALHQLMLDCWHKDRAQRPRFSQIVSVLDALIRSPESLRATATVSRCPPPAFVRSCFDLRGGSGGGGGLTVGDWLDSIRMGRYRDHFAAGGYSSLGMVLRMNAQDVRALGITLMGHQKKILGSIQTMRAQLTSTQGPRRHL
Homeodomain-interacting protein kinase 2 (Homo sapiens), Q9H2X6 [UNDEFINED MUTATION], sequence (Q9H2X6 whole entry, looked up, stated change not applied, the tested form may be a part): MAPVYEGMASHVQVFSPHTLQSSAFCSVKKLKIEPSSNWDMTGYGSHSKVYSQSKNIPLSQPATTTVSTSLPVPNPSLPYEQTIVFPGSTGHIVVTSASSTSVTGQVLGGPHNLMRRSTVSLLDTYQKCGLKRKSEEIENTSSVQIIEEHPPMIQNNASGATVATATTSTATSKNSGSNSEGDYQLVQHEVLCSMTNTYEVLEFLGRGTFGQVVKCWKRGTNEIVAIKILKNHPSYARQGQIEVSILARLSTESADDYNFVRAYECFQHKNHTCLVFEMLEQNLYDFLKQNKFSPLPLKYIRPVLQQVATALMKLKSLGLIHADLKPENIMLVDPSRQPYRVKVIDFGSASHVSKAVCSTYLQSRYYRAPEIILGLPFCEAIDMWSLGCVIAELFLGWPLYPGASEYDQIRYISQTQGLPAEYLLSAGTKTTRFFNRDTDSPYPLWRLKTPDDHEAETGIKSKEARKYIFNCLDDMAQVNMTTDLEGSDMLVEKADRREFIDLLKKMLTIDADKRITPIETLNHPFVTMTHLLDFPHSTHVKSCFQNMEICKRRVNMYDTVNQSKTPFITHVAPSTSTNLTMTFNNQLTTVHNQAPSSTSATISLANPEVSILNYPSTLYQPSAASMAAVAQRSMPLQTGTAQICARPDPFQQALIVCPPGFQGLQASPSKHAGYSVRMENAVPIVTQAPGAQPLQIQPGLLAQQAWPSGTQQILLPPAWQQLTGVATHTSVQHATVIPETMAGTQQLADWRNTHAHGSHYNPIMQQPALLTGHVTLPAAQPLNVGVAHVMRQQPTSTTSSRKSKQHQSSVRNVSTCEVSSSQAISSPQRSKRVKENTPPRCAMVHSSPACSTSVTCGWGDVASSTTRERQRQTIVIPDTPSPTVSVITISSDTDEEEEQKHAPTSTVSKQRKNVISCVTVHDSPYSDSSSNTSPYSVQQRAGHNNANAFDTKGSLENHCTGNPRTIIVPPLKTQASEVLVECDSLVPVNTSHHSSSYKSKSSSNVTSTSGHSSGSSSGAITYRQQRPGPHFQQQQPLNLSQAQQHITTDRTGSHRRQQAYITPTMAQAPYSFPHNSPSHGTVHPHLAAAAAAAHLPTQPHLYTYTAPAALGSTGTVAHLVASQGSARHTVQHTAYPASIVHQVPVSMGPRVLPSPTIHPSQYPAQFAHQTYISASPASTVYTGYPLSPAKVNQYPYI

`CN(C)C(=O)c1cc2cnc(Nc3ccc(NC(=O)CCCCCCCN=C=S)cc3)nc2n1C1CCCC1` gave an inhibition in vivo at 40 mg/kg [1] of 89.7%, an inhibition [2] of 47% and an inhibition [3] of 73%. For the same molecule, the inhibition [4] was 12%, the Activity [5] was “Active” and the inhibition [6] was 2%. It also gave an inhibition [7] of 36%, an inhibition [8] of 1% and an inhibition [9] of 1%. For the same molecule, the inhibition [10] was 5%, the inhibition [11] was 8% and the inhibition [12] was 7%. It also gave an inhibition [13] of 11%, an inhibition [14] of 26% and an IC50 [15] of 1.81 µM. The inhibition [16] was 23%, the CLH [17] was 100 µL/min/mg and the Activity [18] was 2.24%. The Activity [19] was 1.11%, the Activity [20] was “Active” and the inhibition [21] was 5%. It also gave an inhibition [22] of 79% and an inhibition [23] of 88%.

From ChEMBL document CHEMBL4376814, “Novel cyclin-dependent kinase 9 (CDK9) inhibitor with suppression of cancer stemness activity against non-small-cell lung cancer” (Eur J Med Chem, 2019)
